A selection: hits, their analogues and other compounds. The true share with any hit is near 2.3%.
TRPC6 act – activators of mouse TRPC6 channel. HEK293-TRPC6 membrane potential dye fluorescence; hits give high values. B-score at 10 µM. 0.13% of 310,000 active. AID 2550;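 active = B-score of the integrated fluorescence ratio above library mean plus 3 SD, and starting fluorescence ratio within library mean plus 5 SD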;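 also: higher score means more depolarization so channel activation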
TRPC4 block – blocks the mouse TRPC4 cation channel. B-score at 10 µM. 0.39% of 300,000 active. Q9QUQ5. HEK293 TRPC4beta/mu-opioid, DAMGO-evoked Fluo4 calcium flux; hits give low values;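 active = B-score over 3 SD under the library average, no early fluorescence shift, positive overall ratio signal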
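material = TRPC4beta/mu-opioid receptor HEK293 cell line | probe or stimulus = sequential submaximal and maximal DAMGO stimulation | compound dosing = one concentration per compound | measured by = Fluo4 Ca2+ flux fluorescence | evaluation = integrated fluorescence ratio relative to baseline, converted to per-well B score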
TRPC4 potent – allosteric potentiators of mouse TRPC4 channel; Q9QUQ5; HEK293 TRPC4beta/mu-opioid, DAMGO EC20, Fluo-4 Ca2+ flux; hits give high values; B-score at 10 µM; 0.42% of 310,000 active; AID 2227;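 active = B-score of calcium response area above 5 SD of library B-scores, with initial fluorescence ratio within 5 SD of library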
TRPC6 inh – blocks the mouse TRPC6 cation channel | Q61143 | HEK293-TRPC6, membrane potential dye, ACh-evoked depolarization; hits give low values | B-score at 10 µM | 1.1% of 310,000 active | AID 2553;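 active = B-score under library mean minus 3 SD, initial fluorescence not abnormally high, positive integrated signal ratio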;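 also: B-score derived from integrated fluorescence ratio over the kinetic read; more negative B-score means stronger inhibition of depolarization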
TRPC4 agonist – opens the mouse TRPC4 cation channel; Q9QUQ5; HEK293 TRPC4beta/mu-opioid, Fluo4 calcium fluorescence; hits give high values; B-score at 10 µM; 0.49% of 310,000 active; AID 2237;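 active = B-score above 5 SD of library B-scores, and initial fluorescence ratio not above library mean plus 5 SD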;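 also: positive B-score marks a calcium rise read as TRPC4 activation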
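Assay system: HEK293 stable line with TRPC4beta plus mu-opioid receptor; schedule: 45 min room-temperature Fluo4 loading, 110 s read; technique: kinetic Fluo4 calcium fluorescence; evaluation: integrated baseline-normalised fluorescence ratio, converted to per-well B score; controls: buffer (low) and maximal DAMGO (high)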
TRPC4 spec 2 – second selectivity test of TRPC6 inhibitors: effect on mouse TRPC4 | shares compounds with TRPC6 inh | HEK293 TRPC4/MOR, membrane potential dye fluorescence; channel activated by saturating DAMGO dose | inhibition, % at 10 µM | 42% of 920 active;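 active = compounds whose fluorescence signal differed from control wells by over 3 SD, either direction, in both duplicate plates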
TRPC4 spec – tests whether TRPC6 inhibitors also affect mouse TRPC4; shares compounds with TRPC6 inh; HEK293 TRPC4/mu-opioid, membrane potential fluorescence; activity change, negative = inhibition, % at 10 µM; 61% of 920 active; AID 2777;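 active = rise or fall in signal beyond 3 SD of buffer-only wells in both replicate plates, either sign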;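 also: integrated kinetic ratio of fluorescence range over baseline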
HEK293 MPD ctr 2-1 – second check of TRPC6 inhibitor effects in parental HEK293 cells. parental HEK293 membrane potential dye fluorescence; maximal acetylcholine challenge after compound addition. signal change vs control, % at 10 µM. AID 2779. 31% of 920 active. shares compounds with TRPC6 inh;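 active = membrane potential signal moving either way by over 3 SD of the maximum-effect control, in both duplicate plates, meaning non-specific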
HEK293 MPD ctr-1 – counter-screen for TRPC6 inhibitors: effect in parental HEK293 cells; shares compounds with TRPC6 inh; parental HEK293 membrane potential dye fluorescence; membrane potential signal change, % at 10 µM; 60% of 920 active;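 active = membrane potential signal shifting up or down by more than 3 SD of buffer-only wells, on both duplicate plates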
HEK293 MPD ctr-2 – checks TRPC6 modulator effects in parental HEK293 cells; shares compounds with TRPC6 inh; membrane potential dye fluorescence; membrane potential signal change, % at 10 µM; 51% of 2,400 active; AID 488924;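 active = membrane potential signal moves up or down beyond 5 SD from buffer-only wells, on both duplicate plates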
HEK293 MPD ctr 2-2 – second counter-screen for TRPC6 modulators: effect in parental HEK293 cells; shares compounds with TRPC6 inh; membrane potential dye fluorescence; after compound, maximal acetylcholine stimulation; inhibition, % at 10 µM; 14% of 2,400 active;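 active = membrane potential signal drops by more than 5 SD from the mean control signal, in both duplicate plates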
TRPC4 ctr mod – selectivity of TRPC6 modulators against mouse TRPC4; 69% of 2,400 active; percent change from control (negative = decrease, positive = increase), % at 10 µM; shares compounds with TRPC6 inh; HEK293 TRPC4/mu-opioid, membrane potential fluorescence;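 active = membrane potential signal moved up or down beyond 5 SD of buffer control wells, in both duplicate plates, actives on both sides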
TRPC4 ctr inh 2 – mouse TRPC4 off-target activity of TRPC6 modulators, second screen; shares compounds with TRPC6 inh; HEK293 TRPC4/mu-opioid, membrane potential dye fluorescence; stimulated with maximal-effect DAMGO; inhibition, % at 10 µM; 55% of 2,400 active;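 active = drop in membrane potential signal beyond 5 SD of the control wells in both duplicate plates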;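 also: TRPC4 counter screen for TRPC6 hits run under conditions tuned for TRPC6 not TRPC4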
TRPC6 inh conf – confirmation of mouse TRPC6 inhibitors; shares compounds with TRPC6 inh; HEK293-TRPC6, membrane potential dye, ACh-evoked depolarization; inhibition, % at 10 µM; 43% of 3,300 active; AID 488960;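 active = fluorescence ratio falls more than 5 SD below the full-stimulation control mean, in both duplicate runs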;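 also: integrated fluorescence ratio of peak minus minimum over baseline after agonist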
TRPC6 act conf – mouse TRPC6 activator confirmation | 11% of 2,800 active | shares compounds with TRPC6 inh | HEK293-TRPC6 membrane potential dye fluorescence, FDSS | AID 488961 | activation, % at 10 µM;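 active = ratio signal rise beyond 5 SD above unstimulated control wells' mean, seen in both duplicate runs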
Each line names hits and unclear results; the compound was inactive in the other large screens (follow-up assays come after a bar, where shown).

CS(=O)(=O)N(CC(=O)Nc1ccc2c(c1)OCCO2)Cc1ccc(Cl)cc1	none
Cc1cc(C)n2nc(SCC(=O)NC3CCCC(C)C3C)nc2n1 (centres undefined)	none
Cc1cc(CNCc2cn(C)nc2-c2ccc(Oc3ccccc3)cc2)on1	none
c1ccc2c(N3CCOCC3)c3c(nc2c1)CCC3	TRPC6 inh -5.3 | HEK293 MPD ctr-2 -283% | HEK293 MPD ctr 2-2 inactive | TRPC4 ctr mod -40% | TRPC4 ctr inh 2 48% | TRPC6 inh conf inactive | TRPC6 act conf inactive
CCCn1c(=N)c(C(=O)NCC2CCCO2)cc2c(=O)n3cccc(C)c3nc21 (centres undefined)	none
C=CCn1c(=N)c(C(=O)NCCCOC)cc2c(=O)n3cccc(C)c3nc21	TRPC6 inh -5.2 | HEK293 MPD ctr-2 226% | HEK293 MPD ctr 2-2 83% | TRPC4 ctr mod 40% | TRPC4 ctr inh 2 inactive | TRPC6 inh conf inactive
NNc1ccc2c(C(F)(F)F)cc(C(F)(F)F)nc2n1	none
CN(C)c1ccc(N=Nc2cccc3ccoc23)cc1	TRPC6 inh -5.8 | HEK293 MPD ctr-2 inactive | HEK293 MPD ctr 2-2 inactive | TRPC4 ctr mod inactive | TRPC4 ctr inh 2 41% | TRPC6 inh conf inactive | TRPC6 act conf inactive
COc1cc(/C=C2\S/C(=N/S(=O)(=O)Cc3ccccc3)NC2=O)c([N+](=O)[O-])cc1OC	none
c1cnc2ccc(C(c3nnnn3C3CCCCC3)N3CCCCC3)cc2c1 (centres undefined)	TRPC6 inh -5.9 | HEK293 MPD ctr-2 149% | HEK293 MPD ctr 2-2 inactive | TRPC4 ctr mod 35% | TRPC4 ctr inh 2 30% | TRPC6 inh conf 54%
CS(=O)c1ccccc1-c1nc(-c2cccc(Cl)c2)no1 (centres undefined)	TRPC6 inh -9.8 | TRPC4 spec 2 inactive | TRPC4 spec inactive | HEK293 MPD ctr 2-1 inactive | HEK293 MPD ctr-1 inactive | TRPC6 inh conf inactive | TRPC6 act conf inactive
Cc1ccc(CCNC(=O)C2CCCN(S(=O)(=O)c3cccc4nsnc34)C2)cc1 (centres undefined)	TRPC6 inh -5.95 | HEK293 MPD ctr-2 inactive | HEK293 MPD ctr 2-2 inactive | TRPC4 ctr mod inactive | TRPC4 ctr inh 2 inactive | TRPC6 inh conf inactive | TRPC6 act conf inactive
Cc1ccc(NC(=O)c2cccc3c2-c2ccccc2C3=O)cc1C	TRPC6 inh -7.3 | TRPC4 spec 2 inactive | TRPC4 spec inactive | HEK293 MPD ctr 2-1 inactive | HEK293 MPD ctr-1 inactive | TRPC6 inh conf inactive | TRPC6 act conf inactive
CCc1nnc(NC(=O)CSc2nnc(-c3ccccc3OC)n2-c2ccccc2)s1	TRPC6 act 12 | HEK293 MPD ctr-2 182% | HEK293 MPD ctr 2-2 inactive | TRPC4 ctr mod 40% | TRPC4 ctr inh 2 inactive | TRPC6 inh conf inactive | TRPC6 act conf 54%
CCN(CC)CCn1c(=N)n(CCO)c2ccccc21	none
NCCNc1cc(N2CCCC2)ccc1[N+](=O)[O-]	TRPC6 inh -6.33 | HEK293 MPD ctr-2 -164.5% | HEK293 MPD ctr 2-2 inactive | TRPC4 ctr mod -31.0% | TRPC4 ctr inh 2 70.0% | TRPC6 inh conf 58.0% | TRPC6 act conf inactive
O=C(c1cccc(S(=O)(=O)N2CCCCCC2)c1)N1CCN(c2ccccc2)CC1	TRPC6 inh -5.2 | HEK293 MPD ctr-2 106% | HEK293 MPD ctr 2-2 inactive | TRPC4 ctr mod 19% | TRPC4 ctr inh 2 inactive | TRPC6 inh conf inactive
NC(=O)c1cc([N+](=O)[O-])ccc1N1CCN(Cc2ccccc2)CC1	none
Brc1cc2c(cc1CN1CCc3ccccc3C1)OCO2	TRPC6 inh -7.26 | TRPC4 spec 2 inactive | TRPC4 spec inactive | HEK293 MPD ctr 2-1 inactive | HEK293 MPD ctr-1 inactive | TRPC6 inh conf inactive | TRPC6 act conf inactive
CCn1nc([N+](=O)[O-])c(C(C#N)c2nc3ccccc3n2C)c(Cl)c1=O (centres undefined)	none
CC1CCC(NC(=O)CCn2ccc3cc(S(=O)(=O)N4CCCC4)ccc32)CC1 (centres undefined)	none
Cc1c(OCC(=O)NCCCN2CCCC2=O)ccc2c3c(c(=O)oc12)CCCC3	none
CCN(CC)CCNc1cc(C)c(C#N)c2nc3ccccc3n12	TRPC6 inh -11 | HEK293 MPD ctr-2 -411% | HEK293 MPD ctr 2-2 96% | TRPC4 ctr mod -66% | TRPC4 ctr inh 2 62% | TRPC6 inh conf 71% | TRPC6 act conf inactive
CCCCN(C)C(=O)CCC(=O)Nc1ccc2nc(N3CCOCC3)cc(C)c2c1	TRPC6 inh -7.64 | TRPC4 spec 2 inactive | TRPC4 spec -20.1% | HEK293 MPD ctr 2-1 inactive | HEK293 MPD ctr-1 -326.0% | TRPC6 inh conf inactive | TRPC6 act conf inactive
O=C(O)CCCCCN1C(=O)C(O)=C(C(=O)/C=C/c2ccccc2)C1c1cccc([N+](=O)[O-])c1 (centres undefined)	TRPC6 act 16.8 | HEK293 MPD ctr-2 inactive | HEK293 MPD ctr 2-2 inactive | TRPC4 ctr mod 9.5% | TRPC4 ctr inh 2 inactive | TRPC6 inh conf inactive | TRPC6 act conf 39.0%
CN(C)CCn1c(=O)n(Cc2ccccc2)c(=O)c2c3c(sc21)CCCCC3	none
C=CCC1(N(C(C)=O)c2ccccc2)CCCCC1	none
CCOc1ccccc1C(=O)NC1CC2CCCC(C1)N2Cc1ccc(C)cc1 (centres undefined)	none
Cc1c(N2C(=O)/C(=C/C3CC=CCC3)SC2=S)c(=O)n(-c2ccccc2)n1C (centres undefined)	none
